Converted amounts (≈) assume the structure as drawn.
Key:
Staphylococcus aureus = experiment: Antimicrobial activity against Staphylococcus aureus after 24 hrs by tube dilution method; format: functional
Outline: (§1)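 Tube dilution in DMSO (stock 100 mg/ml) with serial dilutions; incubation 37 °C for 48 h for C. albicans (other organisms' times truncated in text). MIC read as lowest concentration inhibiting visible growth. Norfloxacin (bacteria) and fluconazole (fungi) as reference drugs.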

Bacillus subtilis = experiment: Antimicrobial activity against Bacillus subtilis after 24 hrs by tube dilution method; format: functional; outline: as §1
Escherichia coli = experiment: Antimicrobial activity against Escherichia coli after 24 hrs by tube dilution method; format: functional; outline: as §1
Aspergillus niger = experiment: Antimicrobial activity against Aspergillus niger after 7 days by tube dilution method; format: functional; details: 168 h; outline: as §1
Candida albicans = experiment: Antimicrobial activity against Candida albicans after 48 hrs by tube dilution method; format: functional; outline: as §1
[1] = Cytotoxicity against human HEL cells assessed as alteration in cell morphology; format: cell-based
Outline: (§2)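 Uninfected cell cultures tested in parallel with the CPE-reduction antiviral assay; cells grown to confluency, then serial compound dilutions added and incubated at 37 °C (3 days in the parallel antiviral set-up). Read-out is microscopic examination of morphology; value is the minimum cytotoxic concentration, the lowest causing a microscopically detectable alteration of normal cell morphology.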

Human alphaherpesvirus 1 [2] = experiment: Antiviral activity against HSV1 KOS infected in human HEL cells assessed as reduction in virus-induced cytopathogenicity after 3 days; format: functional, organism-based; details: Human alphaherpesvirus 1, KOS, 72 h
Human alphaherpesvirus 2 = experiment: Antiviral activity against HSV2 G infected in human HEL cells assessed as reduction in virus-induced cytopathogenicity after 3 days; format: functional, organism-based; details: Human alphaherpesvirus 2, strain G, 72 h
[3] = tested on: Vesicular stomatitis virus; experiment: Antiviral activity against VSV infected in human HEL cells assessed as reduction in virus-induced cytopathogenicity after 3 days; format: functional, organism-based; details: 72 h
Human alphaherpesvirus 1 [4] = experiment: Antiviral activity against thymidine kinase-deficient acyclovir-resistant HSV1 KOS infected in human HEL cells assessed as reduction in virus-induced cytopathogenicity after 3 days; format: functional, organism-based; details: Human alphaherpesvirus 1, KOS, 72 h
[5] = Cytotoxicity against human HeLa cells assessed as alteration in cell morphology; format: cell-based; outline: as §2
[6] = tested on: Vesicular stomatitis virus; experiment: Antiviral activity against VSV infected in human HeLa cells assessed as reduction in virus-induced cytopathogenicity after 3 days; format: functional, organism-based; details: 72 h
Coxsackievirus B4 [7] = experiment: Antiviral activity against Coxsackievirus B4 infected in human HeLa cells assessed as reduction in virus-induced cytopathogenicity after 3 days; format: functional, organism-based; details: Enterovirus B, 72 h
[8] = tested on: Respiratory syncytial virus; experiment: Antiviral activity against RSV infected in human HeLa cells assessed as reduction in virus-induced cytopathogenicity after 3 days; format: functional, organism-based; details: 72 h
[9] = Cytotoxicity against african green monkey Vero cells assessed as alteration in cell morphology; format: cell-based; details: chlorocebus sabaeus; outline: as §2
Human respirovirus 3 = experiment: Antiviral activity against Parainfluenza-3 virus infected in african green monkey Vero cells assessed as reduction in virus-induced cytopathogenicity after 3 days; format: functional, organism-based; details: Human respirovirus 3, Vero, 72 h
[10] = tested on: Mammalian orthoreovirus 1; experiment: Antiviral activity against Reovirus 1 infected in african green monkey Vero cells assessed as reduction in virus-induced cytopathogenicity after 3 days; format: functional, organism-based; details: Mammalian orthoreovirus 1, Vero, 72 h
Sindbis virus = experiment: Antiviral activity against Sindbis virus infected in african green monkey Vero cells assessed as reduction in virus-induced cytopathogenicity after 3 days; format: functional, organism-based; details: 72 h
Coxsackievirus B4 [11] = experiment: Antiviral activity against Coxsackievirus B4 infected in african green monkey Vero cells assessed as reduction in virus-induced cytopathogenicity after 3 days; format: functional, organism-based; details: Enterovirus B, 72 h
Punta Toro virus = experiment: Antiviral activity against Punta Toro virus infected in african green monkey Vero cells assessed as reduction in virus-induced cytopathogenicity after 3 days; format: functional, organism-based; details: 72 h

| SMILES | MBC (Staphylococcus aureus) [µM] | MIC (Staphylococcus aureus) [µM] | MBC (Bacillus subtilis) [µM] | MIC (Bacillus subtilis) [µM] | MBC (Escherichia coli) [µM] | MIC (Escherichia coli) [µM] | MFC (Aspergillus niger) [µM] | MIC (Aspergillus niger) [µM] | MFC (Candida albicans) [µM] | MIC (Candida albicans) [µM] | MCC [1] [µg/mL] | EC50 (Human alphaherpesvirus 1 [2]) [µg/mL] | EC50 (Human alphaherpesvirus 2) [µg/mL] | EC50 [3] [µg/mL] | EC50 (Human alphaherpesvirus 1 [4]) [µg/mL] | MCC [5] [µg/mL] | MCC [9] [µg/mL] | EC50 [10] [µg/mL] | EC50 (Sindbis virus) [µg/mL] | EC50 (Coxsackievirus B4 [11]) [µg/mL] | further results |
| --- | --- | --- | --- | --- | --- | --- | --- | --- | --- | --- | --- | --- | --- | --- | --- | --- | --- | --- | --- | --- | --- |
| COc1ccc(-c2nccn2C(=O)c2ccc([N+](=O)[O-])cc2)cc1 | 18 (≈ 5.82 µg/mL) | 2 (≈ 0.647 µg/mL) | 18 (≈ 5.82 µg/mL) | 2 (≈ 0.647 µg/mL) | 147 (≈ 47.5 µg/mL) | 18 (≈ 5.82 µg/mL) | 147 (≈ 47.5 µg/mL) | 9 (≈ 2.91 µg/mL) | 147 (≈ 47.5 µg/mL) | 18 (≈ 5.82 µg/mL) | > 100 | > 100 | > 100 | > 100 | > 100 | > 100 | > 100 | > 100 | > 100 | > 100 | EC50 [6]: > 100 µg/mL; EC50 (Coxsackievirus B4 [7]): > 100 µg/mL; EC50 [8]: > 100 µg/mL; EC50 (Human respirovirus 3): > 100 µg/mL; EC50 (Punta Toro virus): > 100 µg/mL |
| O=C(c1ccc([N+](=O)[O-])cc1)n1ccnc1-c1ccccc1[N+](=O)[O-] | 295 (≈ 99.8 µg/mL) | 36 (≈ 12.2 µg/mL) | 295 (≈ 99.8 µg/mL) | 36 (≈ 12.2 µg/mL) | 295 (≈ 99.8 µg/mL) | 36 (≈ 12.2 µg/mL) | 73 (≈ 24.7 µg/mL) | 4 (≈ 1.35 µg/mL) | 295 (≈ 99.8 µg/mL) | 36 (≈ 12.2 µg/mL) | > 100 | > 100 | > 100 | > 100 | > 100 | > 100 | > 100 | > 100 | > 100 | > 100 | EC50 [6]: > 100 µg/mL; EC50 (Coxsackievirus B4 [7]): > 100 µg/mL; EC50 [8]: > 100 µg/mL; EC50 (Human respirovirus 3): > 100 µg/mL; EC50 (Punta Toro virus): > 100 µg/mL |
| O=C(c1ccccc1Br)n1ccnc1-c1ccccc1Cl | 268 (≈ 96.9 µg/mL) | 69 (≈ 25 µg/mL) | 268 (≈ 96.9 µg/mL) | 69 (≈ 25 µg/mL) | 268 (≈ 96.9 µg/mL) | 69 (≈ 25 µg/mL) | 138 (≈ 49.9 µg/mL) | 8 (≈ 2.89 µg/mL) | 138 (≈ 49.9 µg/mL) | 17 (≈ 6.15 µg/mL) | > 100 | > 100 | > 100 | > 100 | > 100 | > 100 | > 100 | > 100 | > 100 | > 100 | EC50 [6]: > 100 µg/mL; EC50 (Coxsackievirus B4 [7]): > 100 µg/mL; EC50 [8]: > 100 µg/mL; EC50 (Human respirovirus 3): > 100 µg/mL; EC50 (Punta Toro virus): > 100 µg/mL |
| Nc1ccn(C[C@@H](CO)OCP(=O)(O)O)c(=O)n1.O.O [CIDOFOVIR] | – | – | – | – | – | – | – | – | – | – | > 250 | – | 2 | > 250 | 2 | – | – | – | – | – | – |
| O=C(c1ccc([N+](=O)[O-])cc1)n1ccnc1-c1ccc(Cl)cc1 | 152 (≈ 49.8 µg/mL) | 38 (≈ 12.5 µg/mL) | 305 (≈ 100 µg/mL) | 19 (≈ 6.23 µg/mL) | 305 (≈ 100 µg/mL) | 38 (≈ 12.5 µg/mL) | 76 (≈ 24.9 µg/mL) | 4 (≈ 1.31 µg/mL) | 152 (≈ 49.8 µg/mL) | 19 (≈ 6.23 µg/mL) | > 100 | > 100 | > 100 | > 100 | > 100 | > 100 | > 100 | > 100 | > 100 | > 100 | EC50 [6]: > 100 µg/mL; EC50 (Coxsackievirus B4 [7]): 45 µg/mL (≈ 137 µM); EC50 [8]: > 100 µg/mL; EC50 (Human respirovirus 3): > 100 µg/mL; EC50 (Punta Toro virus): > 100 µg/mL |
| Nc1ncnc2c1ncn2C[C@H](O)CO [(S)-DHPA] | – | – | – | – | – | – | – | – | – | – | – | – | – | – | – | > 250 | > 250 | > 250 | > 250 | > 250 | EC50 [6]: > 250 µg/mL; EC50 (Coxsackievirus B4 [7]): > 250 µg/mL; EC50 [8]: > 250 µg/mL; EC50 (Human respirovirus 3): > 250 µg/mL; EC50 (Punta Toro virus): > 250 µg/mL |
| NC(=O)c1ncn([C@@H]2O[C@H](CO)[C@@H](O)[C@H]2O)n1 [RIBAVIRIN] | – | – | – | – | – | – | – | – | – | – | > 250 | > 250 | > 250 | – | > 250 | > 250 | > 250 | > 250 | > 250 | > 250 | – |
| Nc1nc2c(ncn2COC(CO)CO)c(=O)[nH]1 [GANCICLOVIR] | – | – | – | – | – | – | – | – | – | – | > 100 | 0.06 (≈ 0.235 µM) | 0.06 (≈ 0.235 µM) | > 100 | 1 (≈ 3.92 µM) | – | – | – | – | – | – |
| O=c1[nH]c(=O)n([C@H]2C[C@H](O)[C@@H](CO)O2)cc1/C=C/Br [BRIVUDINE] | – | – | – | – | – | – | – | – | – | – | > 250 | 0.04 (≈ 0.12 µM) | 29 (≈ 87.1 µM) | > 250 | 96 (≈ 288 µM) | – | – | – | – | – | – |
| O=[N+]([O-])c1ccc(-c2ncc[nH]2)cc1 | 33 (≈ 6.24 µg/mL) | 4 (≈ 0.757 µg/mL) | 132 (≈ 25 µg/mL) | 16 (≈ 3.03 µg/mL) | 33 (≈ 6.24 µg/mL) | 4 (≈ 0.757 µg/mL) | 264 (≈ 49.9 µg/mL) | 33 (≈ 6.24 µg/mL) | 264 (≈ 49.9 µg/mL) | 33 (≈ 6.24 µg/mL) | – | – | – | – | – | – | – | – | – | – | – |
| O=[N+]([O-])c1cccc(-c2ncc[nH]2)c1 | 33 (≈ 6.24 µg/mL) | 4 (≈ 0.757 µg/mL) | 33 (≈ 6.24 µg/mL) | 4 (≈ 0.757 µg/mL) | 33 (≈ 6.24 µg/mL) | 4 (≈ 0.757 µg/mL) | 264 (≈ 49.9 µg/mL) | 33 (≈ 6.24 µg/mL) | 264 (≈ 49.9 µg/mL) | 33 (≈ 6.24 µg/mL) | – | – | – | – | – | – | – | – | – | – | – |
| O=C(O)c1ccccc1-c1ncc[nH]1 | 531 (≈ 99.9 µg/mL) | 4 (≈ 0.753 µg/mL) | 33 (≈ 6.21 µg/mL) | 4 (≈ 0.753 µg/mL) | 265 (≈ 49.9 µg/mL) | 4 (≈ 0.753 µg/mL) | 265 (≈ 49.9 µg/mL) | 33 (≈ 6.21 µg/mL) | 526 (≈ 99 µg/mL) | 66 (≈ 12.4 µg/mL) | – | – | – | – | – | – | – | – | – | – | – |

— ChEMBL document CHEMBL1158343, “Synthesis, antimicrobial and antiviral evaluation of substituted imidazole derivatives” (Eur J Med Chem, 2009)
